Experiments:
[1] = test system: Rattus norvegicus; assay: Effect of antigen-induced dyspnea in hyperreactive inbred rats at 0.5 mg/kg of compound concentration; type: functional
Outline: (§1)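 Inbred hyperreactive rats receive compound orally 4 h before antigen, as a suspension in 0.4% methocel/0.5% Tween 80 (10 mL/kg). Methysergide (3 μg/kg iv) is given 5 min before ovalbumin aerosol challenge. Respiration is recorded by pneumotachograph. Percent inhibition is reduction in dyspnea duration versus vehicle controls, with Student's t test. ED50 is derived by linear regression.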

[2] = biological target: T1, Polyunsaturated fatty acid 5-lipoxygenase (Rattus norvegicus, UniProt P12527); assay: Concentration required for 50 % inhibition of arachidonic acid oxidation by rat 5-lipoxygenase
T1 sequence (P12527 whole entry): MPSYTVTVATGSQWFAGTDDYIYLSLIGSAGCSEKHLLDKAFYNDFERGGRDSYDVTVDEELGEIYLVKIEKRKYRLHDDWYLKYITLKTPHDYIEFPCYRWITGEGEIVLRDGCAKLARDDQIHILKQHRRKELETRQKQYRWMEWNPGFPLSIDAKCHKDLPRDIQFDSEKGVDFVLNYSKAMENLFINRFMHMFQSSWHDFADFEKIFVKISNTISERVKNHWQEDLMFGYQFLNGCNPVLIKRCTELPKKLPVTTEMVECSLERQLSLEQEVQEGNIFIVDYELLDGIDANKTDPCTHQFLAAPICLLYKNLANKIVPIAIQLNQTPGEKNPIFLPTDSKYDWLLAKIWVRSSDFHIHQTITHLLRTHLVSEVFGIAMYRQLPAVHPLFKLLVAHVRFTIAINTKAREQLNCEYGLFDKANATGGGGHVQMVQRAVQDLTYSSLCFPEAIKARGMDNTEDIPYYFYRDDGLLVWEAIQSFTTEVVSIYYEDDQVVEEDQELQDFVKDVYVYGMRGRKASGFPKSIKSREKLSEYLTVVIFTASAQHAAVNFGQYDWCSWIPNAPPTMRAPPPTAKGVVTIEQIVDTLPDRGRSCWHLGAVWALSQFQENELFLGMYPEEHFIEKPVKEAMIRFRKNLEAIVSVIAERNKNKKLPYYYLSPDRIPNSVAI
Outline: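 Rat PMN leukocyte 10000g supernatant is used as the enzyme. Incubation is run in 25 mM Na+/K+ phosphate pH 7.3 with 1 mM ATP, 0.5 mM CaCl2 and 0.5 mM mercaptoethanol. Inhibitor from DMSO (500-fold stock) is preincubated 2 min at 37°C. [14C]arachidonic acid is added to 10 μM final for 10 min at 37°C. Conversion to 5-HETE and 5,12-diHETEs is read by TLC radioscan. IC50 is derived by linear regression.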

[3] = test system: Rattus norvegicus; assay: Inhibition of antigen (IgE) induced bronchoconstriction in hyperreactive inbred rats at a dose of 1.5 mg/kg; type: functional; outline: as §1
[4] = biological target: T2, Seed linoleate 13S-lipoxygenase-1 (Glycine max, UniProt P08170); assay: Inhibitory activity towards soybean lipoxygenase
T2 sequence (P08170 whole entry): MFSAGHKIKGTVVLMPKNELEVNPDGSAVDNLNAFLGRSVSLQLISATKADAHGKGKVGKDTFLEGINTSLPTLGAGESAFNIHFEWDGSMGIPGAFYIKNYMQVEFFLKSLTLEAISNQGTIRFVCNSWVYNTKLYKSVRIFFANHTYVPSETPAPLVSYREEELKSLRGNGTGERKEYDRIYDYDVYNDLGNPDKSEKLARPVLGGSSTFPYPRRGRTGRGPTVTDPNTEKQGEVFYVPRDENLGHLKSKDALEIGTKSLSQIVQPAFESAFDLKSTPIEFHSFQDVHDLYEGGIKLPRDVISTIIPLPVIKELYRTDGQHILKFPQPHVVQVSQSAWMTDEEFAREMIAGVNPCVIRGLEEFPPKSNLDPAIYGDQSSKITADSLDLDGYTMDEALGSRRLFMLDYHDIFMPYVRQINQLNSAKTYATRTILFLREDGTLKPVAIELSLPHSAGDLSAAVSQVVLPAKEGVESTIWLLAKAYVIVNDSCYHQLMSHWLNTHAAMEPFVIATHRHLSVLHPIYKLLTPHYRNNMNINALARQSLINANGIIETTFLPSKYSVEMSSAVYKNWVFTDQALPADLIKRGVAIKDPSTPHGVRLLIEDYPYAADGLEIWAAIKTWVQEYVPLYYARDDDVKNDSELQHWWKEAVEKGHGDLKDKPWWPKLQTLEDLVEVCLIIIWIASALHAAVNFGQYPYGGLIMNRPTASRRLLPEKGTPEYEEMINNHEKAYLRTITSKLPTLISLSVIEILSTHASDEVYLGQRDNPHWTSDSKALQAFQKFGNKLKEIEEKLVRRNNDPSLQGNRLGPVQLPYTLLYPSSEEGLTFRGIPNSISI

[5] = organism: Rattus norvegicus; assay: Inhibition of hyperalgesia response induced by subplantar injection of platelet-activating factor in rat; type: functional
[6] = test system: Rattus norvegicus; assay: Inhibition of antigen (IgE) induced bronchoconstriction in hyperreactive inbred rats at a compound dose of 0.15 mg/kg; type: functional; outline: as §1
[7] = test system: Saimiri sciureus; assay: Inhibition of increase in pulmonary resistance and decrease in dynamic compliance of ascaris antigen-induced bronchoconstriction in squirrel monkeys at 0.25 mg/kg compound concentration
[8] = test system: Rattus norvegicus; assay: Inhibition of antigen (IgE) induced bronchoconstriction in hyperreactive inbred rats at a compound dose of 0.5 mg/kg; type: functional; outline: as §1
[9] = test system: Rattus norvegicus; assay: Effect of antigen-induced dyspnea in hyperreactive inbred rats at 1.5 mg/kg of compound concentration; type: functional; outline: as §1
[10] = biological target: T3, Polyunsaturated fatty acid 5-lipoxygenase (Homo sapiens, UniProt P09917); assay: Concentration required for 50 % inhibition of leukotriene B4 production in human PMN compared with controls in the absence of compound; type: functional
T3 sequence (P09917 whole entry): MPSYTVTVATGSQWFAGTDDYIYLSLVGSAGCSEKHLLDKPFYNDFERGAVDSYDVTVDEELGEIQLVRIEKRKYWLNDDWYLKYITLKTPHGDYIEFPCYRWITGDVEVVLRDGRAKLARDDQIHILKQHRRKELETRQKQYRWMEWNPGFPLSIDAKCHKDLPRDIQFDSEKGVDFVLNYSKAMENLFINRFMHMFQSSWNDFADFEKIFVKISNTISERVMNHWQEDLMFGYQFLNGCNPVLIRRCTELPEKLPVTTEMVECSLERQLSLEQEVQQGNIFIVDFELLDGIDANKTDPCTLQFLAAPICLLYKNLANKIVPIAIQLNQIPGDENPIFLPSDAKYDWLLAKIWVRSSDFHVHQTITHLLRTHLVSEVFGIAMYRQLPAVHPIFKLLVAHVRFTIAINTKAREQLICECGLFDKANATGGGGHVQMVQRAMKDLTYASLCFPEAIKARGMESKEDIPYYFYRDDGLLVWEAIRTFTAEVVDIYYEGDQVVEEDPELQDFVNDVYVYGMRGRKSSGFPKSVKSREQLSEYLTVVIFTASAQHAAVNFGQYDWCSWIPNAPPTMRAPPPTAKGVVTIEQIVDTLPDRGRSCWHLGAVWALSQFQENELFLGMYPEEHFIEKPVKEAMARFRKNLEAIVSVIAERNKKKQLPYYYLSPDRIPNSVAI
Outline: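 Human PMN are isolated from citrated venous blood by dextran sedimentation, Ficoll-Hypaque and NH4Cl lysis. Cells (5×10^5/mL in HHBSS) are warmed 10 min at 37°C and given compound in DMSO for 2 min. They are stimulated with A23187 (10 μM) for 5 min and stopped with methanol. LTB4 is measured by radioimmunoassay.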

[11] = test system: Rattus norvegicus; assay: Inhibition of antigen (IgE) induced bronchoconstriction in hyperreactive inbred rats at a compound dose of 5.0 mg/kg; type: functional; outline: as §1
[12] = test system: Rattus norvegicus; assay: Inhibition of antigen (IgE) induced bronchoconstriction in hyperreactive inbred rats at a compound dose of 1.5 mg/kg; type: functional; outline: as §1

| IC50 [2] [nM] | IC50 [10] [nM] | SMILES | other results |
| --- | --- | --- | --- |
| 36 |  | CCCc1cc(Cl)c2oc(Cc3ccc(OC)cc3)c(C)c2c1O | ED50 [1]: 0.7 mg/kg; inhibition in vivo at 1.5 mg/kg [3]: 56%; IC50 [4]: 30000 nM; AD100 [5]: 1.5 mg/kg; inhibition in vivo at 0.15 mg/kg [6]: 36%; inhibition in vivo at 0.25 mg/kg [7]: > 85%; inhibition in vivo at 0.5 mg/kg [8]: 48% |
|  | 46 | COc1ccc(Cc2oc3c(Cl)cc(C)c(O)c3c2C)cc1 |  |
|  | 105 | CCCc1cc(Cl)c2oc(Cc3ccc(OCC(=O)O)cc3)c(C)c2c1O | inhibition in vivo at 1.5 mg/kg [3]: 28% |
|  | 13 | CCCc1cc(Cl)c2oc(Cc3ccc(OC)cc3OC)c(C)c2c1O |  |
|  | 20 | CCCc1cc(Cl)c2oc(Cc3ccc(OC)cc3)c(CCC)c2c1O |  |
|  | 2130 | COc1ccc(Cc2oc3c(Cl)cc(CCC(=O)O)c(O)c3c2C)cc1 | inhibition in vivo at 1.5 mg/kg [3]: 11% |
|  | 20 | C=CCc1cc(Cl)c2oc(Cc3ccc(OC)cc3)c(C)c2c1O |  |
|  | 99 | COc1ccc(Cc2oc3c(Cl)cc(C(C)(C)C)c(O)c3c2C)cc1 | inhibition in vivo at 1.5 mg/kg [3]: 32% |
| 129 | 7 | CCCc1cc(F)c2oc(Cc3ccc(OC)cc3)c(C)c2c1O |  |
| 2000 | 376 | COc1ccc(Cc2oc3c(Cl)ccc(O)c3c2C)cc1 |  |

Second part, the molecule before the results:

| SMILES | IC50 [2] [nM] | IC50 [10] [nM] | other results |
| --- | --- | --- | --- |
| CCCc1ccc2oc(Cc3ccc(OC)cc3)c(C)c2c1O | 130 | 31 | inhibition in vivo at 1.5 mg/kg [3]: 64%; ED50 [9]: < 0.5 mg/kg; inhibition in vivo at 5 mg/kg [11]: 66%; inhibition in vivo at 0.5 mg/kg [8]: 55% |
| COc1ccc(Cc2oc3c(Cl)cc(CCCO)c(O)c3c2C)cc1 | 161 | 76 | inhibition in vivo at 0.15 mg/kg [6]: 39%; inhibition in vivo at 0.5 mg/kg [8]: 58% |
| CCCc1cc(C)c2oc(Cc3ccc(OC)cc3)c(C)c2c1O | 140 | 12 | inhibition in vivo at 1.5 mg/kg [12]: 49%; inhibition in vivo at 5 mg/kg [11]: 55% |
| CCOCc1cc(Cl)c2oc(Cc3ccc(OC)cc3)c(C)c2c1O |  | 291 |  |
| COc1ccc(Cc2oc3cccc(O)c3c2C)cc1 | 2070 | 574 |  |
| CCCc1cc(Cl)c2oc(Cc3ccc(Cl)cc3)c(C)c2c1O |  | 26 |  |
| CCCc1cc(Cl)c2oc(Cc3ccccc3)c(C)c2c1O |  | 30 |  |
| COc1ccc(Cc2oc3c(Cl)cc(Cl)c(O)c3c2C)cc1 |  | 860 |  |

— ChEMBL document CHEMBL1124599, “Synthesis and structure-activity relationships of a novel class of 5-lipoxygenase inhibitors. 2-(Phenylmethyl)-4-hydroxy-3,5-dialkylbenzofurans: the development of L-656,224” (J Med Chem, 1989)
